Measurements published in ChEMBL document CHEMBL4513216, “Probing the Open Global Health Chemical Diversity Library for Multistage-Active Starting Points for Next-Generation Antimalarials” (ACS Infect Dis, 2020).

assay: Toxicity liver stage against HepG2, at 10uM; type: cell-based; parameters: test concentration 10 uM, cell line HepG2-A16-CD81EGFP; conditions: human, HepG2-A16-CD81EGFP cells; read-out: INHIBITION
How it was run: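 Uninfected HepG2-A16-CD81EGFP cells, 3 × 10^3 per well, 1536-well, plated on prespotted compound at 10 μM final, parasite-free screening media added to match infected plates; puromycin 10 μM positive, DMSO 0.5% negative; run in parallel with 48 h PbLuc assay at 37 °C, 5% CO2; viability by CellTiter-Glo luminescence, normalized to controls.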

In order of falling cytotoxicity at 10 µM:
1. CC(C)NC(=O)Nc1nc2c(s1)CN(C(=O)NCc1cccs1)CC2  33%
2. O=C1CNc2ncnc(Nc3cccc(Cn4cccn4)c3)c2N1  19.8%
3. Cc1cccc(N2CC[C@H]3CO[C@H](CN(C)Cc4ccco4)[C@H]3C2)n1  13.3%
4. OC1(c2ccccc2F)CCN(Cc2ccccc2N2CCCC2)CC1  13.2%
5. OC1(CNCCCN2CCCc3ccccc32)CNCCOC1 (stereo unspecified)  13.2%
6. OC[C@@H](O)CN(CCC(F)(F)F)c1ncc(Cl)cn1  12.8%
7. COCCN(C)C[C@@H]1CN(C(=O)c2ccc(O)c(Cl)c2)C[C@@H]1CO  10.5%
8. CNC(=O)NC(=O)CN1CCN(CC2CC2)c2ccccc21  10.4%
9. Cc1ccc(N2CC[C@H]3O[C@H](C(=O)N4CCCCO4)CC[C@H]32)nn1  10.1%
10. CNC(=O)c1sccc1S(=O)(=O)NC  8.52%
11. COC(=O)C1CCCN1CC(=O)NCc1ccc(OCC(N)=O)cc1 (stereo unspecified)  7.45%
12. O=C(NCC1CC1)[C@H]1CC[C@@H]2[C@@H](CCN2Cc2nccs2)O1  6.93%
13. CN(C)c1ccc(C(=O)NCC2(c3ccccc3)CCOCC2)cc1  6.52%
14. CCOC(=O)CC(C)Nc1nc(C(C)(C)C)nc2c1cnn2C (stereo unspecified)  6.51%
15. Cc1nc(CN2CCCC(NCc3c(C)nc4sccn34)C2)no1 (stereo unspecified)  6.21%
16. c1cc(-c2cncnc2)cc(-c2ccn(CC3CCNC3)n2)c1 (stereo unspecified)  5.54%
17. CCc1cc(N2CCC(Nc3ccc4nnc(C)n4n3)CC2)ncn1  4.69%
18. O=C(C1CCCc2[nH]ncc21)N1CCCCCC1 (stereo unspecified)  4.65%
19. N#CCCCn1cnc2c(F)cc(Br)cc2c1=O  4.29%
20. CSc1ccc(-c2noc(CN(Cc3ccccc3)C(C)C)n2)cc1  3.88%
21. CO[C@@H]1CN(c2ccccc2)S(=O)(=O)[C@@]12CCN(Cc1ccccc1)C2  3.51%
22. O=C(c1cccc(S(=O)(=O)NC[C@@H]2C[C@H](F)CN2)c1)N1CCCCC1  3.5%
23. Cc1nc(CN2CCCC(CCc3ccccc3C(F)(F)F)C2)no1 (stereo unspecified)  2.79%
24. COC(=O)C(C)NCc1ccc2[nH]c(C)c(C)c2c1 (stereo unspecified)  2.4%
25. CCc1nnc(CN(C)C(=O)C2CC(=O)N(C3CC3)C2)o1 (stereo unspecified)  2.28%
26. Cc1ccccc1S(=O)(=O)NC(=O)C1(c2cccc(Cl)c2)CC1  1.97%
27. O=C(O)c1cc(-c2ccccc2)ns1  1.91%
28. O=C(NCC1CCCO1)Nc1nnc(C(F)(F)F)s1 (stereo unspecified)  1.72%
29. Cc1cc(=O)[nH]c(NCCNC(=O)c2ccccc2N2CCCC2)n1  0.998%
30. Fc1ccc(CNCC2OCCc3cn(CC4CC4)nc32)cc1 (stereo unspecified)  0.925%
31. Cc1nc(NC(=O)C(C)N(C)Cc2ccc3c(c2)OCO3)sc1C (stereo unspecified)  0.787%
32. COc1ccc(COCC(O)CNC(=O)c2ccc(C#N)cc2)cc1 (stereo unspecified)  0.561%
33. COC(=O)[C@@H]1CN(S(=O)(=O)c2ccccc2)CCN1S(C)(=O)=O  0.471%
34. Cc1cc(C)n(CC(C)NCc2nc(-c3cccnc3)no2)n1 (stereo unspecified)  0.107%
35. COc1ccc(CN2CCN(C(=O)c3ccc(C)n3C)CC2)cc1  -0.0113%
36. CN1CCN2C[C@@H](NC(=O)c3nc4ccccc4[nH]3)C[C@H]2C1  -0.159%
37. Cc1cccnc1CN1CCN(C[C@]2(O)CCCN3CCCC[C@@H]32)CC1  -0.418%
38. O=C(c1n[nH]c(=O)c2ccccc12)N1CCCC1Cn1cccn1 (stereo unspecified)  -0.743%
39. CN(CCc1ccccn1)C(=O)C(O)c1ccc(Br)cc1 (stereo unspecified)  -0.779%
40. COc1coc(CN2CCCC(CCc3ccccc3C)C2)cc1=O (stereo unspecified)  -0.931%
41. CC(C)c1noc(CCNC(=O)C2COc3ccccc3C2)n1 (stereo unspecified)  -1.24%
42. Cc1ncccc1CNC1CCCN(Cc2noc(C3CC3)n2)C1 (stereo unspecified)  -1.34%
43. CC(C)(C)n1ncc2c1NC(=O)CC2c1c(F)cccc1F (stereo unspecified)  -1.53%
44. Cc1n[nH]c(C)c1-c1cnc(CC2CCN(C)C2)cn1 (stereo unspecified)  -2.11%
45. Cc1nc(CCCNC(=O)c2coc(CN3CCOCC3)c2)sc1C  -2.11%
46. CN(C(=O)NCc1nccn1Cc1ccccc1)C1CC1  -2.22%
47. CCN1CCOC(CNCc2cnc(C(C)(C)C)s2)C1 (stereo unspecified)  -2.24%
48. O=C(NCc1ccc(-n2cncn2)nc1)c1ccoc1  -2.38%
49. CO[C@H]1CN(C(C)C)C[C@@H]1NC(=O)c1cc(COc2ccccc2)[nH]n1  -2.43%
50. CC(C)c1noc(C(C)N2CCN(c3ccc(C#N)cn3)CC2)n1 (stereo unspecified)  -2.57%
51. O=S1(=O)CCC(n2cc(C3=CCN(CCc4ccccc4)CC3)cn2)C1 (stereo unspecified)  -2.64%
52. COCCN(CCOC)c1ncccc1I  -2.69%
53. CC(Cn1cccn1)NCc1csc2c1CCCC2 (stereo unspecified)  -2.86%
54. COC(=O)N1CCc2ccccc2C1C(=O)NCc1ccccn1 (stereo unspecified)  -3.01%
55. Cc1noc(C)c1CN(C)C(C)c1cccs1 (stereo unspecified)  -3.11%
56. COc1ccc(N(Cc2ccco2)C(=O)C2CCCO2)cc1F (stereo unspecified)  -3.51%
57. CN1CCCC[C@@H]2[C@H]1[C@@H](c1ccccc1)CCN2C(=O)c1cnccn1  -3.81%
58. CNc1snc(C)c1C(=O)N1CCCC(n2cccn2)C1 (stereo unspecified)  -3.81%
59. COCc1nc(C(=O)N2CCCC2c2ccc(OC)cc2)cs1 (stereo unspecified)  -3.81%
60. O=C(Cc1ccc2c(c1)CCC2)NCCNc1ncccn1  -3.93%
61. c1ccc(Cn2ccnc2CNC2CCCOc3ccccc32)cc1 (stereo unspecified)  -4.34%
62. O=C(CSC1CCCC1)N1CCN(C(=O)C2CC2c2ccccc2)CC1 (stereo unspecified)  -4.74%
63. CCN1CCN(Cc2ccnc(-c3cccnc3)n2)CC1  -5.23%
64. Cc1cc(C(C)NC(=O)Cn2nc(C)c3ccccc3c2=O)c(C)o1 (stereo unspecified)  -5.3%
65. COCC[C@]1(O)CCN(CC(=O)NCc2ccccc2C)C[C@H]1C  -5.31%
66. CC(Cn1ccnc1)NC(=O)C1(c2ccccc2)CC1 (stereo unspecified)  -5.74%
67. O=C(Nc1ccccc1F)C1CN(C(=O)c2ccc3c(c2)OCO3)C1  -5.96%
68. Cc1ncc2c(n1)CN(CC(=O)Nc1ccc(Cl)cn1)CC2  -6.19%
69. Cc1ccc(CN(C)Cc2ncc(C(C)(C)C)o2)o1  -6.58%
70. Cc1nc(C)n(Cc2cccc(NC(=O)N(C)CCC(C)O)c2)n1 (stereo unspecified)  -6.64%
71. Cn1ccc(C(=O)NCc2cccc(N3CCCCC3=O)c2)cc1=O  -6.68%
72. CCS(=O)(=O)N1CCc2ccc(NC(=O)NC(C)(C)C)cc21  -6.69%
73. Cc1nc(C2CCCN(C(=O)CN3CCCC3=O)C2)sc1C (stereo unspecified)  -6.96%
74. Cc1cccc(CCC(=O)N2CCCC(c3cc(C(N)=O)[nH]n3)C2)c1 (stereo unspecified)  -7.1%
75. CCc1ccc(S(=O)(=O)Nc2cc(OC)c(OC)cc2C(=O)O)s1  -7.22%
76. CCn1ncc(S(=O)(=O)N2CCCC3(CC=CNC3=O)C2)c1C (stereo unspecified)  -7.6%
77. CCOCCN1CCN(C(C)C(=O)Nc2ccnn2C(C)C)CC1 (stereo unspecified)  -7.87%
78. COc1ccc2[nH]nc(CN3CCN(Cc4cccc(F)c4)CC3)c2c1  -8.14%
79. O=C(NCCn1ccnc1)c1cccc(F)c1  -10%
80. Cc1cc(CN2CCCC2Cn2cncn2)no1 (stereo unspecified)  -10%
81. CN(Cc1n[nH]c2c1CCC2)C(=O)CCc1cc2n(n1)CCNC2  -10.5%
82. COc1ccccc1CC(=O)N1CCC(NCc2ccccn2)CC1  -11.5%
83. CC(C)n1ccnc1CN1CCCN(C(=O)c2cnc[nH]2)CC1  -11.9%
84. NC(=O)NCC1CCCCN1C(=O)c1ccc(Cl)s1 (stereo unspecified)  -12.1%
85. O=C(O)c1cn(CC2CCCN(c3nc4ccccc4s3)C2)nn1 (stereo unspecified)  -12.2%
86. O=C(Cn1cc(Cl)cn1)N1CCNC1=O  -13.2%
87. O=C(C1CC1)N1CCc2c(ncnc2N2CCN3CCCC3C2)C1 (stereo unspecified)  -13.6%
88. Cc1csc(N2CCCN(C(=O)c3occc3C)CC2)n1  -13.8%
89. CC(C(=O)NCCCN1CCCCCC1=O)n1cncn1 (stereo unspecified)  -20.9%
90. Cc1ccc2c(c1)CN(C(=O)c1cccnc1)C(CN(C)C)CO2 (stereo unspecified)  -25.5%
91. CNC(=O)c1cn(C)c(-c2nc3cc(NC(C)=O)ccc3n2C)c1OC  -42.5%
92. CC(C)c1noc(OCc2cccc(C#N)c2)n1  -43.6%
93. CN1CCc2[nH]nc(C(=O)N3CCCC4(CC3)CNC(=O)O4)c2C1 (stereo unspecified)  -44.6%
94. Cn1nc(-c2ccccc2)c(Cl)c1C(=O)O  -45%
95. COCCN1CCC(CNc2cnc3ccccc3n2)CC1  -46.6%
96. CCCc1nc(C)cc(N2CCNC(C(=O)Nc3ccc(C)nc3)C2)n1 (stereo unspecified)  -48.5%
97. CC(C)OCc1ccc(CNC(=O)NC2(CO)CCCC2)cc1  -48.9%
98. CCC(CC(=O)NS(=O)(=O)C(C)C)c1ccccc1 (stereo unspecified)  -49.1%
99. CCS(=O)(=O)N1CC[C@H]2OCC[C@@]2(C(=O)NC)C1  -72.6%
100. Cc1cc(C(=O)N2CCC3(C2)CN(c2ccsc2)C(=O)CN3C)[nH]n1 (stereo unspecified)  -75.2%
101. Cc1noc(C)c1CN1CC[C@H]2OCC[C@@]2(C(=O)NCC2CC2)C1  -77.2%
102. C[C@H]1C[C@H]2CN(Cc3ccccn3)CC[C@@H]2O1  -78.2%
103. C[C@H]1C[C@@H]2CCN(Cc3ccco3)C[C@H]2O1  -80.1%
104. COc1cccc(OC)c1CN1CC(O)CN(S(C)(=O)=O)CC1=O (stereo unspecified)  -82.6%
105. CCC1=N[C@@]2(CC[C@@H]3CN(Cc4ccccc4C)C[C@@H]32)C(=O)N1C  -107%
106. COCC1CC2(CCN(c3cccc(C)n3)CC2)CN1c1ncccn1 (stereo unspecified)  -108%
107. COCc1cnc2n1CCN(C(=O)c1cc3cc(Cl)ccc3o1)C2C (stereo unspecified)  -112%
108. CCN1CCC(c2nc3ccc(NC4CCC4)cn3n2)CC1  -121%
109. Cc1nc(N2CCCC2)nc2c1CCN(Cc1nccn1C)CC2  -130%
110. Cc1ccoc1C(=O)N1CCCC2(CCCN2S(C)(=O)=O)C1 (stereo unspecified)  -143%
111. CC(=O)Nc1ccc(CN2CCc3[nH]cnc3C2c2nccn2C)cc1 (stereo unspecified)  -182%
